Here are results for ten compounds from ChEMBL document CHEMBL1151774, “Synthesis and biological evaluation of new N-linked 5-triazolylmethyl oxazolidinones” (Eur J Med Chem, 2008).

The subject of series [1] is Staphylococcus aureus. The experiment in a line: Antimicrobial activity against methicillin-resistant Staphylococcus aureus after 16 to 18 hrs by agar dilution method. It is filed as functional. On the technique in general: In agar dilution the substance is mixed into plates at graded concentrations.
In series [2] the test system is Staphylococcus aureus. The series is described as follows: Antimicrobial activity against methicillin-susceptible Staphylococcus aureus after 16 to 18 hrs by agar dilution method. The format is functional.
The test system of series [3] is Enterococcus faecalis. The series is described as follows: Antimicrobial activity against Enterococcus faecalis after 16 to 18 hrs by agar dilution method. It is filed as functional.
For series [4], the system named is Streptococcus pneumoniae. The experiment in a line: Antimicrobial activity against sStreptococcus pneumoniae after 16 to 18 hrs by agar dilution method. The format is functional.
Series [5] deals with Staphylococcus aureus. The experiment in a line: Antimicrobial activity against Staphylococcus aureus ATCC 29213 after 16 to 18 hrs by agar dilution method. It is filed as functional.
The subject of series [6] is Staphylococcus aureus. The series is described as follows: Antimicrobial activity against methicillin-resistant Staphylococcus aureus 05-2 infected in po dosed KunMing SPF mouse. The format is functional. In a few lines:
(§1)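 Mice given a lethal systemic infection by intraperitoneal injection of the MLD inoculum of MRSA 05-2. Compound dosed orally or by i.v. injection in 0.9% NaCl immediately and 4 h post-infection. ED50 (dose curing 50% of infected mice) calculated by the Bliss method on day 7 post-infection, with 95% confidence ranges.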

Series [7] is described as follows: AUC (0 to infinity) in Sprague-Dawley rat at 10 mg/kg, po. Details: time infinity, dose 10 mg/kg, route oral. The conditions noted are these: Sprague-Dawley, plasma. It is filed as ADME, organism-based, Plasma. Summed up:
(§2)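 Single dose given orally (10 or 50 mg/kg) or intravenously (10 mg/kg). Serial 300 µL blood samples were taken from the retrobulbar vein. Plasma was quantified by LC-MS. Parameters came from mean plasma concentration by non-compartmental analysis. F is absolute oral bioavailability, assuming linear pharmacokinetics.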

A short description of series [8]: Elimination half life in Sprague-Dawley rat at 10 mg/kg, po. The conditions noted are these: in vivo, read-out: beta t1/2 (converted). It is filed as ADME, organism-based. Details: dose 10 mg/kg, route oral. Summed up:
as §2

Series [9] can be described thus: AUC (0 to infinity) in Sprague-Dawley rat at 10 mg/kg, iv. Particulars: plasma. It is filed as ADME, organism-based. Details: time infinity, dose 10 mg/kg, route intravenous. Summed up: as §2
Series [10] relates to Staphylococcus aureus. The experiment in a line: Antimicrobial activity against methicillin-resistant Staphylococcus aureus 05-2 infected in iv dosed KunMing SPF mouse. The format is functional. In a few lines:
as §1

Series [11] can be described thus: Elimination half life in Sprague-Dawley rat at 50 mg/kg, po. It is filed as ADME, organism-based. Details: dose 50 mg/kg, route oral. The conditions noted are these: in vivo, read-out: beta t1/2 (converted). Summed up: as §2
The nature of series [12]: Tmax in Sprague-Dawley rat at 10 mg/kg, po. It is filed as ADME, organism-based. The conditions noted are these: in vivo. Details: dose 10 mg/kg, route oral. Summed up: as §2
The nature of series [13]: Tmax in Sprague-Dawley rat at 50 mg/kg, po. The format is ADME, organism-based. Details: dose 50 mg/kg, route oral. The conditions noted are these: in vivo. Summed up:
as §2

A short description of series [14]: Clearance in Sprague-Dawley rat at 10 mg/kg, po. It is filed as ADME, organism-based. Details: dose 10 mg/kg, route oral. The conditions noted are these: in vivo. In a few lines:
as §2

The nature of series [15]: Oral bioavailability in Sprague-Dawley rat at 10 mg/kg. It is filed as ADME, organism-based. The conditions noted are these: in vivo. Summed up: as §2
Series [16] is described as follows: Cmax in Sprague-Dawley rat at 10 mg/kg, po. It is filed as ADME, organism-based. Details: dose 10 mg/kg, route oral. Particulars: in vivo. Summed up: as §2
Series [17] is described as follows: Elimination half life in Sprague-Dawley rat at 10 mg/kg, iv. The format is ADME, organism-based. Particulars: in vivo, read-out: beta t1/2 (converted). Details: dose 10 mg/kg, route intravenous. In a few lines: as §2
A short description of series [18]: Clearance in Sprague-Dawley rat at 10 mg/kg, iv. It is filed as ADME, organism-based. The conditions noted are these: in vivo. Details: dose 10 mg/kg, route intravenous. In a few lines: as §2
A short description of series [19]: AUC (0 to infinity) in Sprague-Dawley rat at 50 mg/kg, po. It is filed as ADME, organism-based, Plasma. Details: time infinity, dose 50 mg/kg, route oral. The conditions noted are these: Sprague-Dawley, plasma. Summed up: as §2
A short description of series [20]: Cmax in Sprague-Dawley rat at 50 mg/kg, po. It is filed as ADME, organism-based. Details: dose 50 mg/kg, route oral. Particulars: in vivo. In a few lines:
as §2

Series [21] can be described thus: Clearance in Sprague-Dawley rat at 50 mg/kg, po. It is filed as ADME, organism-based. Details: dose 50 mg/kg, route oral. The conditions noted are these: in vivo. Summed up:
as §2

In brackets after ≈: the same amount, converted by molar mass.

Consider `O=C1O[C@@H](Cn2ccnn2)CN1c1ccc(N2CCN(Cc3cccs3)CC2)c(F)c1`, for which the MIC in [1] worked out at 0.06 µg/mL (≈ 0.136 µM); in series [2], 0.06 µg/mL (≈ 0.136 µM); in series [3] it was 2 µg/mL (≈ 4.52 µM); in series [4], 0.06 µg/mL (≈ 0.136 µM); in series [5], 0.06 µg/mL (≈ 0.136 µM).
Turning to `Nc1ccccc1CN1CCN(c2ccc(N3C[C@H](Cn4ccnn4)OC3=O)cc2F)CC1`, the MIC in series [1] was found to be 0.5 µg/mL (≈ 1.11 µM); in series [2], 0.125 µg/mL (≈ 0.277 µM); in [3] it was 1 µg/mL (≈ 2.21 µM); in series [4], 0.5 µg/mL (≈ 1.11 µM); in series [5], 0.125 µg/mL (≈ 0.277 µM).
For `O=Cc1ccc(CN2CCN(c3ccc(N4C[C@H](Cn5ccnn5)OC4=O)cc3F)CC2)cc1`, the MIC in series [1] was 0.25 µg/mL (≈ 0.538 µM); in [2], 1 µg/mL (≈ 2.15 µM); in series [3], 2 µg/mL (≈ 4.31 µM); in series [4], 1 µg/mL (≈ 2.15 µM); in series [5], 0.008 µg/mL (≈ 0.0172 µM).
On to `O=C1O[C@@H](Cn2ccnn2)CN1c1ccc(N2CCN(Cc3cccnc3)CC2)c(F)c1`, for which the MIC was determined as 1 µg/mL (≈ 2.29 µM) in [1]; 0.125 µg/mL (≈ 0.286 µM) in series [2]; 1 µg/mL (≈ 2.29 µM) in [3]; 1 µg/mL (≈ 2.29 µM) in [4]; 0.125 µg/mL (≈ 0.286 µM) in series [5].
In the case of `O=C1O[C@@H](Cn2ccnn2)CN1c1ccc(N2CCN(Cc3cccc([N+](=O)[O-])c3)CC2)c(F)c1`, the 50% effective dose (ED50) in [6] came out at 7.87 mg/kg; in [10] it was 11.2 mg/kg. For the same compound, the values for the AUC(0-inf) in series [7], in [9] and in series [19] were 16100 ng·h/mL, 26200 ng·h/mL and 74500 ng·h/mL, respectively. The results for the half-life in [8], in [11] and in series [17] were 2.36 h, 5.34 h and 2.95 h, respectively. The MIC in [1] was found to be 0.5 µg/mL (≈ 1.04 µM); in series [2] it was 0.06 µg/mL (≈ 0.125 µM); in [3] it was 0.5 µg/mL (≈ 1.04 µM); in series [4], 0.5 µg/mL (≈ 1.04 µM); in series [5], 0.03 µg/mL (≈ 0.0623 µM). Moreover, the values for the Tmax in series [12] and in [13] were 1.4 h and 2.3 h, respectively. For the same compound, the CL/F worked out at 11.7 mL/min/kg in [14] and 11.3 mL/min/kg in series [21]. In [15], this compound displayed a bioavailability of 61.5%. For the same compound, the values for the Cmax in series [16] and in series [20] were 3240 ng/mL and 10800 ng/mL, respectively. In series [18], this compound came in with a clearance of 6.98 mL/min/kg.
As for `Nc1ccc(CN2CCN(c3ccc(N4C[C@H](Cn5ccnn5)OC4=O)cc3F)CC2)cc1`, the ED50 in series [6] stood at 14.5 mg/kg; in series [10] it was 6.73 mg/kg. Further, the AUC(0-inf) in series [7] is 3100 ng·h/mL; in series [9], 7080 ng·h/mL; in series [19], 18100 ng·h/mL. Moreover, the half-life was 3.4 h in series [8], 4.67 h in series [11] and 3.52 h in series [17]. In addition, the MIC was determined as 0.5 µg/mL (≈ 1.11 µM) in series [1]; 0.06 µg/mL (≈ 0.133 µM) in series [2]; 0.25 µg/mL (≈ 0.554 µM) in series [3]; 0.5 µg/mL (≈ 1.11 µM) in series [4]; 0.125 µg/mL (≈ 0.277 µM) in series [5]. Besides, the Tmax stood at 0.75 h in series [12] and 1 h in [13]. In addition, the results for the CL/F in series [14] and in [21] were 54.4 mL/min/kg and 49 mL/min/kg, respectively. The compound also displayed a bioavailability in series [15] of 43.8%. In addition, the Cmax is 1200 ng/mL in series [16] and 2320 ng/mL in [20]. This compound showed a clearance in series [18] of 23.9 mL/min/kg.
On to `Nc1cccc(CN2CCN(c3ccc(N4C[C@H](Cn5ccnn5)OC4=O)cc3F)CC2)c1`, for which the MIC in series [1] stood at 0.5 µg/mL (≈ 1.11 µM); in series [2] it was 0.25 µg/mL (≈ 0.554 µM); in [3], 0.5 µg/mL (≈ 1.11 µM); in series [4], 0.5 µg/mL (≈ 1.11 µM); in series [5] it was 0.25 µg/mL (≈ 0.554 µM).
Turning to `Cc1ccc(CN2CCN(c3ccc(N4C[C@H](Cn5ccnn5)OC4=O)cc3F)CC2)o1`, the minimal inhibitory concentration (MIC) in series [1] came out at 1 µg/mL (≈ 2.27 µM); in series [2], 0.125 µg/mL (≈ 0.284 µM); in series [3], 2 µg/mL (≈ 4.54 µM); in [4], 2 µg/mL (≈ 4.54 µM); in [5], 0.125 µg/mL (≈ 0.284 µM).
Regarding `O=C1O[C@@H](Cn2ccnn2)CN1c1ccc(N2CCN(Cc3ccc([N+](=O)[O-])cc3)CC2)c(F)c1`, the minimal inhibitory concentration (MIC) in series [1] is greater than 8 µg/mL; in series [2] it was 0.5 µg/mL (≈ 1.04 µM); in series [3], 8 µg/mL (≈ 16.6 µM); in [4] it was 4 µg/mL (≈ 8.31 µM); in series [5], 0.5 µg/mL (≈ 1.04 µM).
On to `O=C1O[C@@H](Cn2ccnn2)CN1c1ccc(N2CCN(Cc3ccco3)CC2)c(F)c1`, for which the ED50 is 12.3 mg/kg in [6] and 12 mg/kg in [10]. Also, the MIC amounted to 0.5 µg/mL (≈ 1.17 µM) in series [1]; 0.06 µg/mL (≈ 0.141 µM) in [2]; 0.5 µg/mL (≈ 1.17 µM) in series [3]; 0.5 µg/mL (≈ 1.17 µM) in series [4]; 0.06 µg/mL (≈ 0.141 µM) in series [5].

As a reminder, the MIC is the least concentration at which growth counts as inhibited. Read a high MIC as weaker potency. Usually ED50 stands for the midpoint of the dose-response relation. A word on the AUC(0-inf): it is the area under the concentration-time curve extrapolated to infinity. Low values mean low exposure, high ones high exposure. The term Tmax denotes the time from dosing to the highest level. By CL/F is commonly meant clearance divided by bioavailability, as obtained after extravascular dosing. By bioavailability is commonly meant the share of a dose that reaches the circulation, judged against a reference dose that is usually intravenous. The low end stands for poor availability, the high end for good availability. By Cmax is commonly meant the maximum level reached in the sampled fluid or tissue. One may read the clearance as the volume of plasma or blood freed of the substance per unit of time.
